# The source made the active and inactive calls. The rule behind the calls is not given here.
# What was measured:
# [1] = test system: PC-3; assay: Effect on JUN mRNA expression in human PC3 cells at IC50 after 48 hrs by RT-PCR analysis; type: functional, cell-based
# Method in brief: (§1)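 Transcripts quantified by TaqMan real-time PCR with RNaseP as normalizer; relative quantity versus untreated cells by the 2−ΔΔCt method. Panel genes measured with a 92-gene cancer-mechanism TaqMan array.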
# [2] = test system: Quadruplex DNA; assay: Stabilization of AR G-quadruplex oligonucleotide in human DU145 cells assessed as down-regulation of ITGB3 mRNA expression at IC50 after 48 hrs by RT-PCR analysis; type: cell-based; method in brief: as §1
# [3] = test system: Quadruplex DNA; assay: Stabilization of AR G-quadruplex oligonucleotide in human 22Rv1 cells assessed as down-regulation of ITGB3 mRNA expression at IC50 after 48 hrs by RT-PCR analysis; type: cell-based; method in brief: as §1
# [4] = test system: Quadruplex DNA; assay: Stabilization of 5'-FAM/3'-TAMRA labelled AR1 G-quadruplex oligonucleotide (unknown origin) assessed as change in melting temperature t1/2 at 1 uM after 16 hrs in presence of 100 mM K+ by FRET assay; type: nucleic-acid assay
# Method in brief: (§2)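 FRET melting: FAM/TAMRA dual-labelled oligos (0.25 μM) folded in 10 mM lithium cacodylate pH 7.4 with 100 mM KCl (95 °C 5 min, cooled 4 h); ligand added at 1 μM final, 16 h room temperature. FAM emission followed 30−95 °C at 1 °C/min; curves normalized 0 to 1, T1/2 at 0.5 fraction.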
# [5] = test system: CWR22R; assay: Effect on JUN mRNA expression in human 22Rv1 cells at IC50 after 48 hrs by RT-PCR analysis; type: functional, cell-based; method in brief: as §1
# [6] = test system: PC-3; assay: Synergistic cytotoxicity against human PC3 cells assessed as combination index for reduction in cell viability measured at ED75 Enzalutamide at 0.001 to 0.1 uM after 72 hrs by MTS assay based Chou and Talay's plot analysis
# [7] = test system: Quadruplex DNA; assay: Stabilization of AR G-quadruplex oligonucleotide in human LNCAP cells assessed as down-regulation of KLK3 mRNA expression at IC50 after 48 hrs by RT-PCR analysis; type: cell-based; method in brief: as §1
# [8] = test system: Quadruplex DNA; assay: Binding affinity to 5'-Biotinylated-AR1 G-quadruplex oligonucleotide (unknown origin) by SPR analysis relative to control; type: nucleic-acid assay
# [9] = test system: Quadruplex DNA; assay: Stabilization of AR G-quadruplex oligonucleotide in human LNCAP cells assessed as down-regulation of KLK3 mRNA expression at IC50 after 72 hrs by RT-PCR analysis; type: cell-based
# Method in brief: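 Cells grown in RPMI-1640 with 10% fetal calf serum, 37 °C, 5% CO2, treated at an equitoxic concentration. Transcripts quantified by TaqMan real-time RT-PCR, normalized to RNaseP, expressed as relative quantity versus untreated cells (calibrator) by the 2−ΔΔCt method.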
# [10] = test system: Quadruplex DNA; assay: Stabilization of 5'-FAM/3'-TAMRA labelled AR3 G-quadruplex oligonucleotide (unknown origin) assessed as change in melting temperature t1/2 at 1 uM after 16 hrs in presence of 100 mM K+ by FRET assay; type: nucleic-acid assay; method in brief: as §2
# [11] = test system: Quadruplex DNA; assay: Stabilization of AR G-quadruplex oligonucleotide in human 22Rv1 cells assessed as down-regulation of MAX mRNA expression at IC50 after 48 hrs by RT-PCR analysis; type: cell-based; method in brief: as §1
# [12] = test system: Quadruplex DNA; assay: Stabilization of AR G-quadruplex oligonucleotide in human LNCAP cells assessed as reduction in PSA protein level by immunoblotting assay; type: cell-based
# Method in brief: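 Lysate proteins immunoblotted. Vinculin or β-actin used as loading control, peroxidase-linked secondary antibodies, ECL chemiluminescent detection, autoradiography, densitometric scan. Untreated cells received DMSO.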
# [13] = test system: Quadruplex DNA; assay: Stabilization of AR1 template G-quadruplex DNA (unknown origin) assessed as inhibition of polymerase progression at G4 site by measuring reduction in full length amplified product using GGCAAAAAGCAGCTGCTTATATGCAG as primer at 12.5 to 200 nM after 30 mins in presence of 5'-end labeled [gamma32P]ATP by phosphorimaging based taq polymerase stop assay; type: nucleic-acid assay
# Method in brief: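 Primer 5′-labeled with [γ-32P]ATP by T4 polynucleotide kinase, 37 °C, 30 min. Labeled primer (72 nM final) annealed to template (36 nM final) in 10 mM lithium cacodylate pH 7.4, with or without 10 mM KCl, by heating at 95 °C for 5 min then slow cooling.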
# [14] = test system: Quadruplex DNA; assay: Stabilization of AR G-quadruplex oligonucleotide in human 22Rv1 cells assessed as down-regulation of BCL2 mRNA expression at IC50 after 48 hrs by RT-PCR analysis; type: cell-based; method in brief: as §1
# [15] = test system: DU-145; assay: Cytotoxicity against human DU145 cells assessed as reduction in cell viability after 48 hrs by MTS assay; type: functional, cell-based; details: DU-145, 48 h
# Method in brief: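 Cells kept in RPMI-1640 with 10% fetal calf serum, 37 °C, 5% CO2. Seeded, after 24 h treated with 0.0001, 0.001, 0.01, 0.1, 1 and 10 μM compound (DMSO stocks freshly diluted in medium) for 48 h. MTS added 4 h, absorbance 490 nm; IC50 from curves of % viability inhibition versus DMSO-treated cells against log concentration.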
# [16] = test system: Quadruplex DNA; assay: Stabilization of AR G-quadruplex oligonucleotide in human 22Rv1 cells assessed as down-regulation of CCNE1 mRNA expression at IC50 after 48 hrs by RT-PCR analysis; type: cell-based; method in brief: as §1
# [17] = test system: Quadruplex DNA; assay: Stabilization of AR1 G-quadruplex oligonucleotide (unknown origin) assessed as melting temperature at 16 uM after 16 hrs in presence of 100 mM K+ by CD spectra analysis (reference value: 74.9 +/- 0.3 degreeC); type: nucleic-acid assay
# [18] = test system: Quadruplex DNA; assay: Stabilization of AR G-quadruplex oligonucleotide in human 22Rv1 cells assessed as regulation of PTEN mRNA expression at IC50 after 48 hrs by RT-PCR analysis; type: cell-based; method in brief: as §1
# [19] = test system: PC-3; assay: Synergistic cytotoxicity against human PC3 cells assessed as combination index for reduction in cell viability measured at ED50 Enzalutamide at 0.001 to 0.1 uM after 72 hrs by MTS assay based Chou and Talay's plot analysis
# [20] = test system: Quadruplex DNA; assay: Stabilization of AR G-quadruplex oligonucleotide in human PC3 cells assessed as down-regulation of MAX mRNA expression at IC50 after 48 hrs by RT-PCR analysis; type: cell-based
# Method in brief: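 PC-3 cells (RPMI-1640, 10% fetal calf serum) exposed at an equitoxic concentration. Expression of 92 cancer-mechanism genes measured on TaqMan Arrays. Change versus untreated cells computed by 2−ΔΔCt, with RNaseP as normalizer.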
# [21] = Stabilization of AGTGAGAGTGAGAGAGAGAGTGAGAGTGAGAGTGA/TCACTCTCACTCTCACTCTCTCTCTCACTCTCACT dsDNA (unknown origin) assessed as assessed as effect on conformational change at 16 uM after 16 hrs in presence of 100 mM K+ by CD spectra analysis
# Method in brief: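 CD: oligos at 4 μM final in 10 mM lithium cacodylate pH 7.4, 100 mM KCl, annealed 95 °C 5 min then 4 h room temperature; duplex from equimolar strands. Ligand 16 μM final, 16 h room temperature. Spectra 230−320 nm, 5 mm cell, two scans averaged at 20 °C, buffer-subtracted; melting from spectra 20−90 °C in 5 °C steps.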
# [22] = Drug uptake in human PC3 cells at 160 nM after 24 hrs by DAPI staining-based fluorescence microscopic analysis; type: ADME, cell-based; details: pc-3, 24 h, 0.16 µM
smiles,measurement,setting,value
CN(C)CCCn1c(=O)c2ccc3c(=O)n(CCCN(C)C)c(=O)c4c5[nH]c6ccccc6[nH]c5c(c1=O)c2c34.Cl.Cl,Activity,[1],inactive
same,Activity,[2],Active
same,Activity,[3],Active
same,ΔTm,[4],20.5 °C
same,Activity,[5],inactive
same,CI,[6],>1
same,Activity,[7],Active
same,RBA,[8],100%
same,Activity,[9],inactive
same,ΔTm,[10],31 °C
same,Activity,[11],Active
same,Activity,[12],Active
same,inhibition,[13],Active
same,Activity,[14],Active
same,IC50,[15],80 nM
same,Activity,[16],Active
same,Tm,[17],> 90 °C
same,Activity,[18],Active
same,CI,[19],>1
same,Activity,[20],Active
same,Activity,[21],inactive
same,Drug uptake,[22],Active

# From ChEMBL document CHEMBL4411261, “Down-Regulation of the Androgen Receptor by G-Quadruplex Ligands Sensitizes Castration-Resistant Prostate Cancer Cells to Enzalutamide” (J Med Chem, 2018)
